Compound activity: PubChem BioAssay, several laboratories
proCasp3 act = procaspase-3 (human) activation | P42574 | recombinant procaspase-3 D3A, Ac-DEVD-pNA absorbance 405 nm | activation, % at 8.5 µM | hit rate 0.11% among 330,000;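 active = activation above the mean of all tested compounds plus 3 SD, cut at about 21% in these data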;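 also: 0% = DMSO alone and 100% = DMSO wells spiked with extra 5 µM PC-3 D3A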
Target sequence (P42574 whole entry D9A/D28A/D175A): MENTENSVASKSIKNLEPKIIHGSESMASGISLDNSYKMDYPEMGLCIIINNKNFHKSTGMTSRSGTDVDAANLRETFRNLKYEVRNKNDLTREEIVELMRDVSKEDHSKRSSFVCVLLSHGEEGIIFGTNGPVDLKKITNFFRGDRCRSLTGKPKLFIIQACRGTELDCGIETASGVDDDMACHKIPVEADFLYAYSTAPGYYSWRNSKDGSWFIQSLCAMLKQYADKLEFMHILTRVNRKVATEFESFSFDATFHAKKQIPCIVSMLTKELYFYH
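Evaluation: percent activation relative to control range; Material: Procaspase-3 D3A mutant, all three cleavage aspartates alanine; Compound: single dose, 8.5 µM nominal compound, 0.8% DMSO; Replication: one well per compound; Signal: absorbance at 405 nm, 0 and 120 min; Schedule: 1 h preincubation plus 2 h reaction at 25 °C.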
PolyA inhibitor = blocks polyadenylation in yeast reporter cells; S. cerevisiae SKY197-pL101 polyadenylation reporter, beta-gal luminescence; efflux-impaired pdr1/pdr3 knockout yeast; score 100 = 6 SD above DMSO; activity score, % at 12 µM; hit rate 0.02% among 300,000; AID 1875;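 active = lowest replicate activity score at least 50, where 100 means six control SD above control mean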;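 also: yeast exposed to compound for 9 h at 30 °C; higher score means more reporter readthrough which indicates perturbed polyadenylation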
AHR activator = activators of human aryl hydrocarbon receptor. P35869. AHR-responsive luciferase reporter cells, luminescence. activation, % at 5 µM. hit rate 2.5% among 320,000. AID 2796; in the data active = activation above about 47%;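 also: 0% = vehicle wells and 100% = reference agonist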
procasp7 counter = counter-screen: procaspase-7 (human) activation; P55210; recombinant procaspase-7, Ac-DEVD-pNA absorbance 405 nm; D23A/D198A/D206A triple mutant, cannot self-cleave; scale: DMSO 0, 5 µM enzyme 100; activation, % at 8.5 µM; hit rate 0.093% among 330,000;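 active = percent activation above the screen-wide mean plus 3 SD, cut at about 25% in these data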
Target sequence (P55210 whole entry D23A/D198A/D206A): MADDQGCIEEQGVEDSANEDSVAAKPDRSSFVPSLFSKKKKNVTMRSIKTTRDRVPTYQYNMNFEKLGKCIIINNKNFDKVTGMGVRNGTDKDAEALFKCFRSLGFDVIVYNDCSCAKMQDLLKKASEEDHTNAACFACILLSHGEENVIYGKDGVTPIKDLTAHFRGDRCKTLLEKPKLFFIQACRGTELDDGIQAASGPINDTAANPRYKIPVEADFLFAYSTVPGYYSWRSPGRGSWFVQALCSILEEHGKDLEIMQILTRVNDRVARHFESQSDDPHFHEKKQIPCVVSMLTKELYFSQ
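Replicates: singlicate. Assay system: Procaspase-7 triple mutant (PC-7 D3A). Signal: 405 nm absorbance of p-nitroaniline. Times: 1 h preincubation, 2 h reaction. Buffer or medium: Zinc-free HEPES pH 7.4 with 300 mM NaCl, 0.01% Triton X-100. Also added: DEVD-pNA substrate. Benchmarks: DMSO wells as 0%, DMSO with 5 µM added PC-7 as 100%.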
* hit, by the source's call; nt = not tested or not shown. Rows were chosen to be rich in hits. Some 2.6% of all compounds tested hit in one or more screens of this group.

SMILES | proCasp3 act | PolyA inhibitor | AHR activator | procasp7 counter
O=C(c1cc2cc(Cl)ccc2[nH]1)N1CCc2ccccc2C1 | 17 | -15 | 31 | 0
Cc1cc(NC(=O)c2ccc3nccnc3c2)ccc1Br | 3 | nt | 64* | 6
Cc1ccc(C(=O)Nc2cccc(S(=O)(=O)N3CCCCC3)c2)cc1[N+](=O)[O-] | -8 | nt | 4 | -4
COc1ccc(-c2csc(Nc3ccccc3)[n+]2CC(O)c2ccc([N+](=O)[O-])cc2)cc1 (stereo not given) | -3 | -11 | 47* | -10
O=C(NCCc1ccccc1)c1nc2nc(-c3cccs3)cc(C(F)(F)F)n2n1 | 11 | -4 | 77* | 9
COc1ccccc1C=NNC(=O)c1ccccc1OCCOc1ccccc1 | -8 | nt | 51* | 0
COc1ccc(C2=Nn3c([n+](C)c4ccccc43)SC2)cc1 | -13 | 3 | 59* | -15
COc1ccccc1C(=O)Nc1cccc2nc(C)ccc12 | -2 | -4 | 53* | 10
Cc1nn(-c2ccccn2)c2c1-c1nc(N)ncc1CC2 | 5 | -4 | 63* | 0
O=C(Nc1cccnc1)C1OCCc2ccccc21 (stereo not given) | 2 | 20 | 3 | 1
Nn1c(SCC(=O)NCCC2=CCCCC2)nnc1C(F)(F)F | 6 | 3 | 50* | 17
CCCn1nnnc1COc1ccc(C(N)=O)cc1 | 5 | -2 | 3 | 2
Cn1cc(-c2nnc(-c3ccccc3)o2)c2ccccc21 | 3 | -16 | 49* | 11
OCCCCC#Cc1c(-c2ccsc2)sc2ccccc12 | -6 | -5 | 49* | -4
O=c1c(-c2ccc(Br)cc2)[n+]([O-])c2ccccc2n1OCc1ccccc1 | -12 | 0 | 4 | 6
Brc1cccc(-c2nc(-c3ccncc3)no2)c1 | -2 | -12 | 52* | -16
Cc1ccc(-c2cc(=O)c3cc(C)ccc3[nH]2)cc1 | 8 | -14 | 33 | 7
CCOC(=O)N1CCN(C(=O)CSCC(=O)Nc2nc(-c3ccc4c(c3)OCO4)cs2)CC1 | 4 | nt | 63* | 2
O=C(CBr)c1ccc([N+](=O)[O-])c(CS(=O)(=O)c2ccc(Cl)cc2)c1 | -6 | -14 | 0 | -2
COc1ccc(NC(=S)NC(=O)Cc2ccccc2)c(OC)c1 | -12 | -18 | 48* | 6
Cc1c(=O)n(OCc2cccc(F)c2)c2ccccc2[n+]1[O-] | -2 | 1 | 84* | 1
Cc1cccc(NC(=O)[C@@H]2CCCN2S(=O)(=O)c2ccc(Cl)cc2)c1 | 15 | nt | 3 | 8
CC1Sc2n(c3ccccc3[n+]2C)N=C1c1ccccc1 (stereo not given) | 0 | 2 | 74* | -9
COc1cc(/C=C(/C#N)c2nc3ccccc3[nH]2)ccc1OC(=O)c1ccco1 | -8 | 9 | 60* | -12
CCc1nc(Nc2ccc3c(c2)OCCO3)c2oc3ccccc3c2n1 | 3 | -14 | 63* | 7
SMILES | proCasp3 act | PolyA inhibitor | AHR activator | procasp7 counter
Cn1c(=O)cc(SCC(=O)N2CCN(c3ccccn3)CC2)c2ccccc21 | 0 | -1 | 64* | 4
COc1cccc(C(=O)Nc2nc(-c3ccncc3)cs2)c1 | -9 | 17 | -11 | -5
O=C(N/N=C/c1c(O)ccc2ccccc12)c1cccnc1 | -12 | 8 | 73* | -34
COC(=O)/C(C#N)=C/c1c(N2CCN(c3ccc(OC)cc3)CC2)nc2c(C)cccn2c1=O | -9 | -17 | 32 | -23
COc1ccc(N=Nc2ccc(O)c3ncccc23)cc1 | 7 | 29 | 48* | 16
Cn1c(SCC(=O)NCCc2ccccc2)ncc(C(=O)Nc2ccccc2)c1=O | 5 | -6 | 18 | -9
CSCc1ccc(C(=O)OCc2nc3ccccc3s2)o1 | 8 | nt | 21 | 1
Cc1ccc(CSCC(=O)Nc2ccc(F)cc2)cc1 | -7 | -4 | 68* | -10
Cc1cccc(NC(=S)/N=C(\N)Nc2nc(C)c3ccc(C)cc3n2)c1 | -3 | -8 | 57* | 5
CCn1c(-c2cc(-c3ccccc3)sc2N)n[nH]c1=S | -10 | -10 | 73* | -16
Cc1nc2ccccc2c(=O)n1CCc1ccccc1 | -1 | -10 | 51* | -1
CN(C)c1nc(Nc2ccc(Cl)cc2)nc(OCC#N)n1 | 12 | -2 | 49* | 5
CN1CCN(CC(=O)Nc2nnc(-c3cccs3)s2)CC1 | 10 | -12 | 111* | 13
CC(C)=CCC/C(C)=C/COc1c2occc2cc2ccc(=O)oc12 | 7 | nt | 69* | 0
COC(=O)CN1C(=O)S/C(=C/c2ccc(N3CCCCC3)o2)C1=O | -11 | -34 | -2 | -17
O=[N+]([O-])c1cc(-c2cnc3ccccc3n2)ccc1Oc1ccc(Cl)cc1 | -1 | -10 | 50* | 7
CCOC(=O)c1c(C)[nH]c(C(=O)N/N=C/c2ccc(Br)cc2)c1C | 6 | 20 | 67* | -5
Cc1ccc(C(=O)Nc2ccc3c(c2)OCO3)cc1 | -8 | 4 | 43 | -3
CCOCC(=O)Nc1c(C(=O)Nc2ccc(OC)cc2OC)oc2ccccc12 | 5 | -7 | 67* | 7
NC1=NC(=O)/C(=C\c2ccc(-c3ccc(Cl)cc3)o2)S1 | -14 | 14 | 51* | -21
CCOCCCNc1ncnc2c1[nH]c1ccccc12 | 8 | 0 | 50* | 3
Clc1ccc(Cl)c2sc(N3CCCC3)nc12 | -1 | -18 | 26 | -5
O=C1c2ccccc2NC(c2ccc(-c3cccc(F)c3)o2)N1O (stereo not given) | -15 | nt | 47* | -11
Brc1cnc2nc(SC/C=C/c3ccccc3)[nH]c2c1 | 5 | -3 | 3 | -5
CCN(CC(=O)N1CCOCC1)S(=O)(=O)c1ccc(Cl)cc1 | 6 | 1 | 1 | 5
SMILES | proCasp3 act | PolyA inhibitor | AHR activator | procasp7 counter
Cc1nc(Cl)sc1C(=O)Nc1ccc(Cl)cc1 | -2 | -9 | 93* | -7
Cc1cccc(NC(=S)/N=C(\N)Nc2nc(C)c3ccccc3n2)c1 | 1 | -7 | 69* | -7
Cc1ccc(-c2ccc(/C=N/NC(=O)c3ccccc3O)o2)cc1 | -6 | 12 | 16 | -11
O=C(CN1CCCc2ccccc21)N/N=C/c1ccccc1O | -9 | -3 | 47* | -2
CCc1ccc2nc(NC(=O)C3CSC4(C)CCC(=O)N34)sc2c1 (stereo not given) | -3 | -6 | 66* | -3
COc1ccccc1CN1CCNC(=O)C1CC(=O)NC1Cc2ccccc2C1 (stereo not given) | -2 | 6 | 3 | 5
CC(=O)Nc1ccc(/C=N/Nc2nc3ccccc3s2)cc1 | nt | -5 | nt | nt
COc1cc(C(=O)NCCC(=O)NCc2c(F)cc(F)cc2F)cc(OC)c1OC | 5 | 8 | 1 | 10
CCOC(=O)CNc1c(-c2ccccc2)nc2ccc(Cl)cn12 | -6 | -9 | 13 | -3
O=C(NCCN1C(=O)S/C(=C\c2ccc(Cl)cc2Cl)C1=O)C1=COCCO1 | 5 | 16 | 2 | -9
CCCCc1nnc(NC(=O)c2oc3ccc(OC)cc3c2C)s1 | -3 | 4 | -7 | -2
